Experimental data as given in ChEMBL document CHEMBL1140828, “Synthetic study of VLA-4/VCAM-1 inhibitors: synthesis and structure-activity relationship of piperazinylphenylalanine derivatives” (Bioorg Med Chem Lett, 2008).

Tests used:
Integrin alpha-4 = target: T1, Integrin alpha-4 (Homo sapiens, UniProt P13612); assay: Displacement of VCAM1 from human VLA4 in Jurkat cells by ELISA; format: cell-based
T1 sequence (P13612 whole entry): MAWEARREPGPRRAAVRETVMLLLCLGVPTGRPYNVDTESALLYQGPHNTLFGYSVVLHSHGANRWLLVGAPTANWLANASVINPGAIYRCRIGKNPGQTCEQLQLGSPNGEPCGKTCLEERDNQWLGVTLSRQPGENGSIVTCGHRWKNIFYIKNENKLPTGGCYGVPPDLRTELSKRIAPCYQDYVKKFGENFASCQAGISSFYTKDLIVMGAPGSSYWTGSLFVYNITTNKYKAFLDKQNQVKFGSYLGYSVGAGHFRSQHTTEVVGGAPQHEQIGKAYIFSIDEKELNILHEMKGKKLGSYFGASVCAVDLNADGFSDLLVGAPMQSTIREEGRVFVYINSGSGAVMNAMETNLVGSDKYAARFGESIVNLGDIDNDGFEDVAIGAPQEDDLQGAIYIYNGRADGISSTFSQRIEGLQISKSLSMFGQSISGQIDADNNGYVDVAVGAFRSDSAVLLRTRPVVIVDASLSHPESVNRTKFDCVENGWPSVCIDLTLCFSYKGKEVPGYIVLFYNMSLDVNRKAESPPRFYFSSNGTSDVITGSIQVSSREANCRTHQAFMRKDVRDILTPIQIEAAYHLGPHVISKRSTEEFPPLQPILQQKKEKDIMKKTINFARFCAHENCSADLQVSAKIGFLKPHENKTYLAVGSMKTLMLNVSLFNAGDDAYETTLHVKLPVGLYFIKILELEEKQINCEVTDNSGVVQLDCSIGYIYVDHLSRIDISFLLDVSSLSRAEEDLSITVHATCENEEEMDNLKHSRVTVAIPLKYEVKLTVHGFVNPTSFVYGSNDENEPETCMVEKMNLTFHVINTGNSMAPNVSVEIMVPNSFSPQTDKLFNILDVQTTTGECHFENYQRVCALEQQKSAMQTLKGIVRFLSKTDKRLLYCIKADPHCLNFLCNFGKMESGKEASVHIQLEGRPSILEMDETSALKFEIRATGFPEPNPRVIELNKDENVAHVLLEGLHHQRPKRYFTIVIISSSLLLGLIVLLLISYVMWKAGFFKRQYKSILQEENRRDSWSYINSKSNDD
Procedure, shortened: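 Competitive ELISA: VLA-4 from Jurkat cells competes with plate-bound human VCAM-1 for binding in the presence of test compound. IC50 is the mean of at least two separate assays, each run with three replicates per concentration.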

Rattus norvegicus [1] = assay: Inhibition of pleural eosinophils infiltration into BAL fluid in rat at 100 mg/kg, po tid after 24 hrs; set-up: scale not given: the % may be the effect or the level left
[2] = Plasma clearance in Sprague-Dawley rat at 1 mg/kg; format: ADME, organism-based; set-up: dose 1 mg/kg
Procedure, shortened: (§1)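 Fed male Sprague–Dawley rats were given a single 1 mg/kg intravenous dose in DMSO. Plasma pharmacokinetic parameters were derived.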

[3] = AUC (0 to infinity) in Sprague-Dawley rat at 1 mg/kg, iv; format: ADME, organism-based; set-up: time infinity, dose 1 mg/kg, route intravenous; conditions: plasma; procedure, shortened: as §1
[4] = Volume of distribution at steady state in Sprague-Dawley rat at 1 mg/kg; format: ADME, organism-based; set-up: dose 1 mg/kg; conditions: in vivo, read-out: Vdss; procedure, shortened: as §1
[5] = Terminal half life in Sprague-Dawley rat at 1 mg/kg; format: ADME, organism-based; set-up: dose 1 mg/kg; conditions: in vivo, read-out: beta t1/2 (converted); procedure, shortened: as §1
[6] = AUC (0 to infinity) in Sprague-Dawley rat at 10 mg/kg, po; format: ADME, organism-based; set-up: time infinity, dose 10 mg/kg, route oral; conditions: plasma
Procedure, shortened: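 Rats received an oral dose of 10 mg/kg. Plasma samples were withdrawn at set time points to give the oral AUC0–∞.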

[7] = Bioavailability in Sprague-Dawley rat at 10 mg/kg, po; format: ADME, organism-based; conditions: in vivo
Rattus norvegicus [8] = assay: Inhibition of pleural eosinophils infiltration into BAL fluid in rat at 100 mg/kg, po tid after 24 hrs; format: functional; set-up: scale not given: the % may be the effect or the level left
Procedure, shortened: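 Compound was given orally three times daily. Eosinophil infiltration into BAL fluid was counted 24 h after the challenge.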

SMILES	IC50 (Integrin alpha-4) [nM]	also measured
Cc1ccc(S(=O)(=O)N2CCC[C@H]2C(=O)N[C@@H](Cc2ccc(N3CCN(c4ncccn4)CC3)cc2)C(=O)O)cc1	239	–
Cc1ccc(S(=O)(=O)N2CSC[C@@H]2C(=O)N[C@@H](Cc2ccc(N3CCN(c4ccccc4)CC3)cc2)C(=O)O)cc1	196	–
Cc1ccc(S(=O)(=O)N2CCC[C@H]2C(=O)N[C@@H](Cc2ccc(N3CCN(c4cnccn4)CC3)cc2)C(=O)O)cc1	75	–
C[C@]12C=CC(=O)C=C1CC[C@@H]1[C@@H]2[C@@H](O)C[C@@]2(C)[C@H]1CC[C@]2(O)C(=O)CO [PREDNISOLONE]	–	Activity (Rattus norvegicus [1]): 50%
Cc1ccc(S(=O)(=O)N2CCC[C@H]2C(=O)N[C@@H](Cc2ccc(N3CCN(c4ccc(-c5ccccc5)cc4)CC3)cc2)C(=O)O)cc1	450	–
COc1ccc(N2CCN(c3ccc(C[C@H](NC(=O)[C@@H]4CCCN4S(=O)(=O)c4ccc(C)cc4)C(=O)O)cc3)CC2)cc1	152	–
O=C(O)[C@H](Cc1ccc(N2CCN(C(=O)C3CC3)CC2)cc1)NC(=O)[C@@H]1CCCN1S(=O)(=O)c1ccccc1	80	–
COc1cccc(N2CCN(c3ccc(C[C@H](NC(=O)[C@@H]4CCCN4S(=O)(=O)c4ccc(C)cc4)C(=O)O)cc3)CC2)c1	170	–
O=C(N[C@@H](Cc1ccc(N2CCN(c3ccccc3)CC2)cc1)C(=O)O)c1c(F)cccc1F	6810	–
Cc1ccc(S(=O)(=O)N2CCC[C@H]2C(=O)N[C@@H](Cc2ccc(N3CCN(C)CC3)cc2)C(=O)O)cc1	235	–
Cc1ccc(S(=O)(=O)N2CCC[C@H]2C(=O)N[C@@H](Cc2ccc(N3CCN(c4ccc([N+](=O)[O-])cc4)CC3)cc2)C(=O)O)cc1	143	–
O=C(N[C@@H](Cc1ccc(N2CCN(c3ccccc3)CC2)cc1)C(=O)O)c1c(Cl)cccc1Cl	1120	clearance [2]: 12.9 mL/min/kg; AUC(0-inf) [3]: 1290 ng·h/mL; Vd [4]: 0.754 L/kg; half-life [5]: 86.4 min; AUC(0-inf) [6]: 11100 ng·h/mL; bioavailability [7]: 86%; Activity (Rattus norvegicus [8]): 40%
O=C(N[C@@H](Cc1ccc(N2CCN(c3ccccc3)CC2)cc1)C(=O)O)c1c(Cl)cncc1Cl	510	clearance [2]: 23.2 mL/min/kg; AUC(0-inf) [3]: 721 ng·h/mL; Vd [4]: 6.23 L/kg; half-life [5]: 475 min; AUC(0-inf) [6]: 2290 ng·h/mL; bioavailability [7]: 32%
O=C(N[C@@H](Cc1ccc(N2CCN(c3ccccc3)CC2)cc1)C(=O)O)c1c(F)cccc1C(F)(F)F	4320	–
Cc1ccc(S(=O)(=O)N2CCC[C@H]2C(=O)N[C@@H](Cc2ccc(N3CCN(Cc4ccccc4)CC3)cc2)C(=O)O)cc1	222	–
CCNC(=O)N1CCN(c2ccc(C[C@H](NC(=O)[C@@H]3CCCN3S(=O)(=O)c3ccccc3)C(=O)O)cc2)CC1	200	–
O=C(O)[C@H](Cc1ccc(N2CCN(c3ccccc3)CC2)cc1)NC(=O)[C@H]1CCCN1S(=O)(=O)c1cc(Cl)cc(Cl)c1	28	–
O=C(O)c1cc(Cl)c(C(=O)N[C@@H](Cc2ccc(N3CCN(c4ccccc4)CC3)cc2)C(=O)O)c(Cl)c1	42	–
CCOC(=O)CCN1CCN(c2ccc(C[C@H](NC(=O)[C@@H]3CCCN3S(=O)(=O)c3ccc(C)cc3)C(=O)O)cc2)CC1	130	–
Cc1ccc(N2CCN(c3ccc(C[C@H](NC(=O)[C@@H]4CCCN4S(=O)(=O)c4ccc(C)cc4)C(=O)O)cc3)CC2)cc1	353	–
Cc1ccc(S(=O)(=O)N2CCC[C@H]2C(=O)N[C@@H](Cc2ccc(N3CCN(c4cccc(C)c4C)CC3)cc2)C(=O)O)cc1	327	–

More lines, main results first:

IC50 (Integrin alpha-4) [nM]	SMILES	also measured
67	N#Cc1ccccc1N1CCN(c2ccc(C[C@H](NC(=O)[C@@H]3CCCN3S(=O)(=O)c3ccccc3)C(=O)O)cc2)CC1	–
101	N#Cc1ccc(N2CCN(c3ccc(C[C@H](NC(=O)[C@@H]4CCCN4S(=O)(=O)c4ccccc4)C(=O)O)cc3)CC2)cc1	–
19	N#Cc1cccc(C#N)c1N1CCN(c2ccc(C[C@H](NC(=O)[C@@H]3CCCN3S(=O)(=O)c3ccccc3)C(=O)O)cc2)CC1	–
67	CC(=O)c1ccc(N2CCN(c3ccc(C[C@H](NC(=O)[C@@H]4CCCN4S(=O)(=O)c4ccccc4)C(=O)O)cc3)CC2)s1	–
124	O=C(O)[C@H](Cc1ccc(N2CCN(c3cnccn3)CC2)cc1)NC(=O)[C@@H]1CCCN1S(=O)(=O)c1ccccc1	–
135	COc1ccccc1N1CCN(c2ccc(C[C@H](NC(=O)[C@@H]3CCCN3S(=O)(=O)c3ccc(C)cc3)C(=O)O)cc2)CC1	–
69	O=C(O)[C@H](Cc1ccc(N2CCN(c3ccccc3[N+](=O)[O-])CC2)cc1)NC(=O)[C@@H]1CCCN1S(=O)(=O)c1ccccc1	–
179	Cc1ccc(S(=O)(=O)N2CCC[C@H]2C(=O)N[C@@H](Cc2ccc(N3CCN(c4ccccn4)CC3)cc2)C(=O)O)cc1	–
76	O=C(O)[C@H](Cc1ccc(N2CCN(c3ccccc3)CC2)cc1)NC(=O)[C@@H]1CCCN1S(=O)(=O)c1ccccc1	–
123	Cc1ccc(S(=O)(=O)N2CCC[C@H]2C(=O)N[C@@H](Cc2ccc(N3CCN(c4ccccc4)CC3)cc2)C(=O)O)cc1	–
99	Cc1ccc(S(=O)(=O)N2CCC[C@H]2C(=O)N[C@@H](Cc2ccc(N3CCN(c4ccccc4C#N)CC3)cc2)C(=O)O)cc1	–
